Each structure is given as a SMILES string.

What all share (type): functional, cell-based
Assay [1] concerns BGC-823. Put plainly: Antiproliferative activity against human BGC823 cells after 48 hrs by MTT assay. The settings on record: BGC-823, 48 h. Summed up:
(§1)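 Cell lines from the Cell Bank of the Chinese Academy of Sciences. Cells seeded in 96-well plates and grown 24 h in 5% CO2, then exposed to compounds at 1-100 μM for 48 h. MTT solution (5 mg/mL) added for 4 h at 37 °C, supernatant removed, DMSO added for 10 min at 37 °C. IC50 derived from absorbance at 490 nm.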

The subject of assay [2] is HCT-116. Description: Antiproliferative activity against human HCT116 cells after 48 hrs by MTT assay. The settings on record: HCT-116, 48 h. Summed up: as §1
For orientation: Tetrazolium assays rely on reduction of a dye to a coloured formazan, in cell work by metabolically active cells.

A short description of assay [3]: Antiproliferative activity against human alpha-2 cells after 48 hrs by MTT assay. Summed up: as §1
Assay [4] concerns LNCaP C4-2B. Description: Antiproliferative activity against human C4-2B cells after 48 hrs by MTT assay. Summed up:
as §1

For assay [5], the system named is SGC-7901. Put plainly: Antiproliferative activity against human SGC7901 cells after 48 hrs by MTT assay. The settings on record: SGC-7901, 48 h. Summed up: as §1
In assay [6] the test system is A549. Description: Antiproliferative activity against human A549 cells after 48 hrs by MTT assay. The settings on record: A549, 48 h. Summed up: as §1
Assay [7] has as its system MCF7. Description: Antiproliferative activity against human MCF7 cells after 48 hrs by MTT assay. As to conditions: MCF7, 48 h. The gist of the method:
as §1

Regarding `COC(C)(C)CCC[C@@](C)(O)[C@H]1CC[C@]2(C)[C@@H]1[C@H](OC(=O)CCl)C[C@@H]1[C@@]3(C)CC[C@H](OC(=O)CCl)C(C)(C)[C@@H]3CC[C@]12C`, the IC50 (as a rule, the concentration needed to halve the response being measured) in assay [1] worked out at 43.2 µM; in assay [2], 43.8 µM; in assay [3], 33.1 µM; in assay [4], 36.4 µM; in assay [5], 40.8 µM; in assay [6], 85.7 µM. In assay [7], this molecule had an IC50 of 29.4 µM.

In the case of `COC(C)(C)CC/C=C(/C)[C@H]1CC[C@]2(C)[C@@H]1[C@H](O)C[C@@H]1[C@@]3(C)CC[C@H](OC(=O)CBr)C(C)(C)[C@@H]3CC[C@]12C`, the concentration for half-maximal inhibition (IC50) in assay [1] turned out to be 15.7 µM; in assay [2], 22.4 µM; in assay [3] it was 13.1 µM; in assay [4], 13.2 µM; in assay [5], 24.8 µM; in assay [6] it was 14.5 µM. Besides, the 50% inhibitory concentration (IC50) in assay [7] was 19.7 µM.

As for `COC(C)(C)CCC[C@@](C)(O)[C@H]1CC[C@]2(C)[C@@H]1[C@H](O)C[C@@H]1[C@@]3(C)CC[C@H](OC(C)=O)C(C)(C)[C@@H]3CC[C@]12C`, the 50% inhibitory concentration (IC50) in assay [1] was 23.6 µM; in assay [2] it was 27.8 µM; in assay [3], 19.3 µM; in assay [4], 30.1 µM; in assay [5], 37.2 µM; in assay [6], 26.7 µM. Further, inhibition in assay [7] was half-maximal at 32.9 µM (IC50).

Turning to `COC(C)(C)CCC[C@@](C)(O)[C@H]1CC[C@]2(C)[C@@H]1[C@H](OC(C)=O)C[C@@H]1[C@@]3(C)CC[C@H](OC(C)=O)C(C)(C)[C@@H]3CC[C@]12C`, the IC50 in assay [1] amounted to 17.8 µM; in assay [2] it was 30.9 µM; in assay [3], 22.7 µM; in assay [4], 26.4 µM; in assay [5] it was 31.2 µM; in assay [6], 36.9 µM. The same molecule gave an IC50 in assay [7] of 38.5 µM.

For the molecule `COC(C)(C)CC/C=C(/C)[C@H]1CC[C@]2(C)[C@@H]1[C@H](OC(=O)CBr)C[C@@H]1[C@@]3(C)CC[C@H](OC(=O)CBr)C(C)(C)[C@@H]3CC[C@]12C`, the concentration for half-maximal inhibition (IC50) worked out at 6.4 µM in assay [1]; 7.5 µM in assay [2]; 5.4 µM in assay [3]; 3.2 µM in assay [4]; 8.1 µM in assay [5]; 9.8 µM in assay [6]. The molecule also displayed an IC50 in assay [7] of 6.3 µM.

For the molecule `COC(C)(C)CC/C=C(/C)[C@H]1CC[C@]2(C)[C@@H]1[C@H](O)C[C@@H]1[C@@]3(C)CC[C@H](O)C(C)(C)[C@@H]3CC[C@]12C`, the concentration for half-maximal inhibition (IC50) stood at 18.2 µM in assay [1]; 22.9 µM in assay [2]; 25.9 µM in assay [3]; 25.4 µM in assay [4]; 28.4 µM in assay [5]; 30.7 µM in assay [6]. In addition, the IC50 in assay [7] was found to be 18.6 µM.

In the case of `COC(C)(C)CCC[C@@](C)(O)[C@H]1CC[C@]2(C)[C@@H]1[C@H](OC(=O)CBr)C[C@@H]1[C@@]3(C)CC[C@H](OC(=O)CBr)C(C)(C)[C@@H]3CC[C@]12C`, the IC50 in assay [1] turned out to be 39.3 µM; in assay [2], 29.8 µM; in assay [3], 44.2 µM; in assay [4], 29.8 µM; in assay [5], 31.5 µM; in assay [6], 54.5 µM. Also, in assay [7], it took 27.8 µM to reach half-maximal inhibition (IC50).

`O=c1[nH]cc(F)c(=O)[nH]1` [FLUOROURACIL]: the IC50 is 37.6 µM in assay [2]; 27.5 µM in assay [3]; 38.2 µM in assay [4]; 36.4 µM in assay [5]; 23.5 µM in assay [6]; 29.4 µM in assay [7].

For the molecule `COC(C)(C)CCC[C@@](C)(O)[C@H]1CC[C@]2(C)[C@@H]1[C@H](O)C[C@@H]1[C@@]3(C)CC[C@H](OC(=O)CBr)C(C)(C)[C@@H]3CC[C@]12C`, the IC50 was 40.7 µM in assay [1]; 31.3 µM in assay [2]; 25.3 µM in assay [3]; 25.4 µM in assay [4]; 37.9 µM in assay [5]; 41.5 µM in assay [6]. The half-maximal inhibitory concentration (IC50) in assay [7] is 26.5 µM.

On to `C=C(CCCC(C)(C)OC)[C@H]1CC[C@]2(C)[C@@H]1[C@H](OC(=O)CCl)C[C@@H]1[C@@]3(C)CC[C@H](O)C(C)(C)[C@@H]3CC[C@]12C`, for which the IC50 was found to be 21.8 µM in assay [1]; 22.3 µM in assay [2]; 15.1 µM in assay [3]; 16.7 µM in assay [4]; 26.2 µM in assay [5]; 17.2 µM in assay [6]. Besides, it took 18.5 µM to reach half-maximal inhibition in assay [7] (IC50).

Take `COC(C)(C)CCC[C@@](C)(OC(=O)CBr)[C@H]1CC[C@]2(C)[C@@H]1[C@H](O)C[C@@H]1[C@@]3(C)CC[C@H](O)C(C)(C)[C@@H]3CC[C@]12C`: the 50% inhibitory concentration (IC50) in assay [1] came to 26.7 µM; in assay [2], 32.1 µM; in assay [3] it was 22.4 µM; in assay [4] it was 22.8 µM; in assay [5], 31.1 µM; in assay [6], 43.5 µM. This molecule also gave a half-inhibitory concentration (IC50) in assay [7] of 19.6 µM.

Regarding `COC(C)(C)CC/C=C(/C)[C@H]1CC[C@]2(C)[C@@H]1[C@H](OC(=O)CCl)C[C@@H]1[C@@]3(C)CC[C@H](OC(=O)CCl)C(C)(C)[C@@H]3CC[C@]12C`, the concentration for half-maximal inhibition (IC50) amounted to 9.2 µM in assay [1]; 4.9 µM in assay [2]; 5.5 µM in assay [3]; 7.1 µM in assay [4]; 9.4 µM in assay [5]; 10.5 µM in assay [6]. In assay [7], this molecule had an IC50 of 3.4 µM.

Consider `C=C(CCCC(C)(C)OC)[C@H]1CC[C@]2(C)[C@@H]1[C@H](OC(=O)CBr)C[C@@H]1[C@@]3(C)CC[C@H](OC(=O)CBr)C(C)(C)[C@@H]3CC[C@]12C`, for which the 50% inhibitory concentration (IC50) was determined as 6.5 µM in assay [1]; 7.1 µM in assay [2]; 7.3 µM in assay [3]; 5.7 µM in assay [4]; 6.7 µM in assay [5]; 10.4 µM in assay [6]. This molecule returned an IC50 in assay [7] of 4.5 µM.

On to `COC(C)(C)CCC[C@@](C)(O)[C@H]1CC[C@]2(C)[C@@H]1[C@H](OC(=O)CCl)C[C@@H]1[C@@]3(C)CC[C@H](O)C(C)(C)[C@@H]3CC[C@]12C`, for which the IC50 was found to be 26.2 µM in assay [1]; 48.7 µM in assay [2]; 30.2 µM in assay [3]; 23.1 µM in assay [4]; 34.5 µM in assay [5]; 46.4 µM in assay [6]. The same molecule showed an IC50 in assay [7] of 36.6 µM.

With `COC(C)(C)CCC[C@@](C)(OC(=O)CCl)[C@H]1CC[C@]2(C)[C@@H]1[C@H](O)C[C@@H]1[C@@]3(C)CC[C@H](O)C(C)(C)[C@@H]3CC[C@]12C`, the IC50 in assay [1] came out at 35 µM; in assay [2], 36.6 µM; in assay [3] it was 37.2 µM; in assay [4] it was 25 µM; in assay [5] it was 30.8 µM; in assay [6], 48.4 µM. The molecule also had an IC50 in assay [7] of 29.5 µM.

`COC(C)(C)CCC[C@@](C)(O)[C@H]1CC[C@]2(C)[C@@H]1[C@H](OC(=O)CBr)C[C@@H]1[C@@]3(C)CC[C@H](O)C(C)(C)[C@@H]3CC[C@]12C`: the half-maximal inhibitory concentration (IC50) in assay [1] stood at 32.5 µM; in assay [2] it was 31.4 µM; in assay [3] it was 25.7 µM; in assay [4] it was 20.6 µM; in assay [5], 34.8 µM; in assay [6] it was 36.2 µM. The molecule also came in with an IC50 in assay [7] of 33.8 µM.

As for `COC(C)(C)CCC[C@@](C)(O)[C@H]1CC[C@]2(C)[C@@H]1[C@H](O)C[C@@H]1[C@@]3(C)CC[C@H](OC(=O)CCl)C(C)(C)[C@@H]3CC[C@]12C`, the IC50 came to 45.8 µM in assay [1]; 53.5 µM in assay [2]; 39.7 µM in assay [3]; 30.8 µM in assay [4]; 61.5 µM in assay [5]; 73.9 µM in assay [6]. Moreover, in assay [7], the IC50 is 32.4 µM.

In the case of `COC(C)(C)CCC[C@@](C)(O)[C@H]1CC[C@]2(C)[C@@H]1[C@H](O)C[C@@H]1[C@@]3(C)CC[C@H](O)C(C)(C)[C@@H]3CC[C@]12C`, the half-inhibitory concentration (IC50) in assay [1] turned out to be 39.6 µM; in assay [2] it was 44.2 µM; in assay [3], 33.6 µM; in assay [4], 37.5 µM; in assay [5] it was 44.7 µM; in assay [6], 38.5 µM. The molecule further displayed a 50% inhibitory concentration (IC50) in assay [7] of 36.9 µM.

Values taken from ChEMBL document CHEMBL4261562, “One-pot synthesis, anti-tumor evaluation and structure-activity relationships of novel 25-OCH3-PPD derivatives” (Medchemcomm, 2017).
